The test system of data set [1] is C6. The data set is described as follows: Morphological alteration in rat C6 cells at 10^-3 M after 90 mins by microscopy. The data set is classed as ADME, cell-based. The note with it: c6, 1.5 h, 1000 µM. In outline:
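Near-confluent C6 rat glioma cultures (about 5-9 x 10^5 cells per plate), grown in DME with 10% newborn calf serum, were given 10^-3 M of each triester with theophylline. After 90 min on a shaking table, morphological change was scored microscopically as the percentage of altered cells. + means 90-95% and - means 0% differentiation.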

For data set [2], the species on record is Bos taurus. The data set is described as follows: Activation of bovine brain cAMP-dependent protein kinase assessed as transfer of p32 to histone using [gamma-32P]ATP at 10^-7 M relative to cAMP triester. The procedure, abridged: (§1)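 Bovine brain cAMP-dependent protein kinase was purified by DEAE-cellulose chromatography (about 1000 units/mg). The 0.2 mL mix held 50 mM Mops pH 6.5, 5 mM MgCl2, 7 mM mercaptoethanol, [γ-32P]ATP (1.3 Ci/mmol), 60 µg calf thymus histones, 15-25 µg kinase and triester or cAMP. It ran 5 min at 30 °C, reading 32P in acid-precipitable histones. Value is test-compound activity divided by cAMP activity.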

For data set [3], the species on record is Bos taurus. Nature of the data set: Activation of bovine brain cAMP-dependent protein kinase assessed as transfer of p32 to histone using [gamma-32P]ATP at 10^-6 M relative to cAMP triester. In outline:
as §1

The nature of data set [4]: Half life in H2O at 5 uM at 50 degC by liquid chromatography. Format: physicochemical. The settings on record: water.
A short description of data set [5]: Half life in Mops buffer at pH 6.5 at 30 degC by liquid chromatography. Format: physicochemical. The procedure, abridged: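 Triester was held in Mops buffer, pH 6.5, at 30 °C. Products were separated by LC with UV monitoring at 258 nm, using integration or an internal standard. Half-life came from a pseudo-first-order kinetic fit.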
A short description of data set [6]: Retardation factor, Rf of the compound in ClCH2CH2Cl-EtOH solvent.
The species entered for data set [7] is Bos taurus. Nature of the data set: Activation of bovine brain cAMP-dependent protein kinase assessed as transfer of p32 to histone using [gamma-32P]ATP at 10^-4 M relative to cAMP triester. The procedure, abridged:
as §1

The nature of data set [8]: Retardation factor, Rf of the compound in […] solvent. Format: physicochemical.
The species entered for data set [9] is Bos taurus. Nature of the data set: Activation of bovine brain cAMP-dependent protein kinase assessed as transfer of p32 to histone using [gamma-32P]ATP at 10^-5 M relative to cAMP triester. The procedure, abridged: as §1
Data set [10] relates to C6. The data set is described as follows: Drug uptake in rat C6 cells assessed as morphologically differentiation at 10^-3 M after 90 mins by microscopy. Format: ADME, cell-based. The settings on record: c6, 1.5 h, 1000 µM.
Data set [11] deals with C6. Nature of the data set: Drug uptake in rat C6 cells assessed as morphologically differentiation at 10^-4 M after 90 mins by microscopy. Format: ADME, cell-based. The note with it: c6, 1.5 h, 100 µM. In outline: (§2)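 Growing C6 rat glioma cells were kept in DME with 10% newborn calf serum at 37 °C under 10% CO2. Near-confluent plates (about 5-9 x 10^5 cells) were exposed to triester with theophylline on a constantly moving shaking table. The percentage of morphologically altered cells was estimated by microscopy at intervals, with an error of 5-10%.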

Data set [12] has as its system C6. The data set is described as follows: Drug uptake in rat C6 cells assessed as cAMP level per of protein at 10^-3 M after 90 mins. The data set is classed as ADME, cell-based. The note with it: c6, 1.5 h, 1000 µM. (cAMP levels reflect the balance of adenylyl cyclase and phosphodiesterase activity.)
Data set [13] has as its system C6. Nature of the data set: Drug uptake in rat C6 cells assessed as cAMP level per of protein at 10^-4 M after 90 mins. The settings on record: c6, 1.5 h, 100 µM. The data set is classed as ADME, cell-based. The procedure, abridged: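 C6 glioma cells were grown in DME with 10% newborn calf serum at 37 °C under 10% CO2 and treated with triester plus theophylline. After 90 min, internal cAMP was measured by Gilman's method and related to protein, using a bovine serum albumin standard.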

Data set [14] has as its system C6. Nature of the data set: Drug uptake in rat C6 cells assessed as morphologically differentiation at 10^-3 M after 20 mins by microscopy. The data set is classed as ADME, cell-based. The settings on record: c6, 20 min, 1000 µM.
For data set [15], the system named is C6. Nature of the data set: Drug uptake in rat C6 cells assessed as morphologically differentiation at 10^-4 M after 50 mins by microscopy. The data set is classed as ADME, cell-based. The settings on record: c6, 50 min, 100 µM. In outline: as §2
Data set [16] has as its system C6. The data set is described as follows: Drug uptake in rat C6 cells assessed as morphologically differentiation at 10^-4 M after 20 mins by microscopy. Format: ADME, cell-based. The settings on record: c6, 20 min, 100 µM. The procedure, abridged:
as §2

Data set [17] deals with C6. The data set is described as follows: Drug uptake in rat C6 cells assessed as morphologically differentiation at 10^-3 M after 50 mins by microscopy. The data set is classed as ADME, cell-based. The note with it: c6, 50 min, 1000 µM.
Data set [18] is described as follows: Photolysis mediated drug hydrolysis assessed as half life under 366 nm irradiation by liquid chromatography. The data set is classed as physicochemical. In outline:
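The o-nitrobenzyl ester, 4 mM in Me2SO-phosphate buffer pH 7.1 (1:10 v/v), was irradiated at 366 nm with a 320 nm cut-off, at 37 °C and 6 cm from the source. Half-life was estimated from the rate of cAMP formation followed by LC.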

The values below come from ChEMBL document CHEMBL3272058, “Synthesis, structure, and reactivity of adenosine cyclic 3',5'-phosphate benzyl triesters” (J Med Chem, 1977).

As a reminder, the half-life is the time needed for the level to fall by half in the phase considered.

In the case of `CO[P@@]1(=O)OC[C@H]2O[C@@H](n3cnc4c(N)ncnc43)[C@H](O)[C@@H]2O1`, the Activity in data set [1] came to 0%.
In the case of `Nc1ncnc2c1ncn2[C@@H]1O[C@@H]2CO[P@@](=O)(OCc3ccc([N+](=O)[O-])cc3)O[C@H]2[C@H]1O`, the Ratio is 0 in [2], 0.04 in data set [3], 1.01 in data set [7] and 0.49 in data set [9]. In data set [4], this compound gave a half-life at 5 µM of 73 h. Moreover, in data set [1], the Activity amounted to 90%. In data set [5], this compound gave a half-life of 3 h. In addition, the Rf is 0.25 in [6] and 0.37 in data set [8].
Take `Nc1ncnc2c1ncn2[C@@H]1O[C@@H]2CO[P@@](=O)(OCc3ccccc3)O[C@H]2[C@H]1O`: the Ratio in data set [2] worked out at 0.03; in data set [3] it was 0.49; in data set [7], 1.22; in [9], 1. Also, the half-life at 5 µM in [4] is 0.5 h. In [1], this compound had an Activity of 90%. Moreover, in data set [5], the half-life is 3 h. Moreover, the figures for the Rf in [6] and in data set [8] were 0.25 and 0.35, respectively.
With `Nc1ncnc2c1ncn2[C@@H]1O[C@@H]2COP(=O)(OCc3ccccc3)O[C@H]2[C@H]1O` (single isomer, unassigned) [listing 1 of 2 here], the Ratio came out at 0 in [2], 0.09 in data set [3], 0.45 in [7] and 0.59 in data set [9].
For `Nc1ncnc2c1ncn2[C@@H]1O[C@@H]2COP(=O)(OCc3ccccc3)O[C@H]2[C@H]1O` (stereo partly specified) the same measures were 0.07, 0.46, 0.66 and 0.84.
In the case of `Cc1ccc(CO[P@@]2(=O)OC[C@H]3O[C@@H](n4cnc5c(N)ncnc54)[C@H](O)[C@@H]3O2)cc1`, the Activity was 90% in data set [10]; 80% in [11]; 90% in data set [1]; 225 pmol/mg in data set [12]; 70 pmol/mg in data set [13]; 20% in [14]. Further, the Activity was determined as 30% in [15], 10% in [16] and 60% in data set [17]. For the same compound, the half-life at 5 µM in data set [4] is 0.1 h. The half-life in data set [5] was 9.5 h. For the same compound, the Rf in [6] is listed as 0.26; in [8] it was 0.45.
`CO[P@]1(=O)OC[C@H]2OC(n3cnc4c(N)ncnc43)[C@H](O)[C@@H]2O1` (single isomer, unassigned): the Activity in data set [1] is recorded as 0%.
Regarding `Nc1ncnc2c1ncn2[C@@H]1O[C@@H]2CO[P@](=O)(OCc3ccc([N+](=O)[O-])cc3)O[C@H]2[C@H]1O`, the Ratio was 0 in data set [2], 0 in data set [3], 0.54 in data set [7] and 0.24 in data set [9]. For the same compound, the half-life at 5 µM in data set [4] is 240 h. The compound also gave an Activity in [1] of 90%. In addition, the half-life in data set [5] was 9.5 h. Moreover, the Rf was 0.34 in data set [6] and 0.43 in data set [8].
Regarding `Nc1ncnc2c1ncn2[C@@H]1O[C@@H]2CO[P@@](=O)(OCc3ccccc3[N+](=O)[O-])O[C@H]2[C@H]1O`, the Ratio was 0 in [2], 0.04 in data set [3], 1.28 in data set [7] and 0.59 in data set [9]. In data set [4], this compound had a half-life at 5 µM of 83 h. The compound also returned an Activity in [1] of 90%. Further, the half-life in [5] was 3 h; in [18], 0.867 h. Further, the Rf in [6] is recorded as 0.26; in [8] it was 0.39.
Compound `Nc1ncnc2c1ncn2[C@@H]1O[C@@H]2COP(=O)(OCc3ccccc3)O[C@H]2[C@H]1O` (single isomer, unassigned) [listing 2 of 2 here] showed a half-life at 5 µM in data set [4] of 2.2 h. The compound further came in with an Activity in [1] of 90%. The compound further showed a half-life in [5] of 9.5 h. The values for the Rf in data set [6] and in [8] were 0.39 and 0.46, respectively.
As to `Nc1ncnc2c1ncn2[C@@H]1O[C@@H]2CO[P@](=O)(OCc3ccccc3[N+](=O)[O-])O[C@H]2[C@H]1O`, the Ratio was 0 in data set [2], 0 in data set [3], 0.34 in data set [7] and 0.05 in [9]. The compound also showed a half-life at 5 µM in data set [4] of 300 h. Moreover, the Activity in data set [1] is listed as 90%. Moreover, the half-life in [5] was 9.5 h; in [18] it was 1.1 h. Moreover, the Rf in [6] worked out at 0.39; in data set [8], 0.44.
As for `CCO[P@@]1(=O)OC[C@H]2O[C@@H](n3cnc4c(N)ncnc43)[C@H](O)[C@@H]2O1`, the Ratio in [2] came out at 0; in data set [3], 0; in [7], 0.14; in data set [9] it was 0.06. Moreover, the Activity in data set [1] worked out at 0%. In addition, the half-life in data set [5] was 9.5 h. Also, the values for the Rf in data set [6] and in [8] were 0.3 and 0.4, respectively.
As to `NC[C@H](O)c1ccc(O)c(O)c1.O=C(O)C(O)C(O)C(=O)O`, the Activity in [11] came out at 90%; in data set [13] it was 250 pmol/mg; in data set [15], 80%; in data set [16], 50%.
Regarding `CCO[P@]1(=O)OC[C@H]2O[C@@H](n3cnc4c(N)ncnc43)[C@H](O)[C@@H]2O1`, the Ratio worked out at 0 in data set [2], 0 in [3], 0.58 in data set [7] and 0.06 in data set [9]. Moreover, the Activity in [1] amounted to 0%. This compound also showed a half-life in [5] of 3 h. For the same compound, the Rf in data set [6] stood at 0.19; in [8], 0.35.
With `COP1(=O)OC[C@H]2O[C@@H](n3cnc4c(N)ncnc43)[C@H](O)[C@@H]2O1` (stereo partly specified), the Ratio in data set [2] worked out at 0; in [3] it was 0.05; in data set [7], 0.67; in data set [9] it was 0.52. The Rf is on record as 0.18 in data set [6] and 0.33 in data set [8].
